System: MS2 coat protein
Assay: apparent Kd, MS2 coat protein; higher = weaker binding; RNA-MaP array; FMN 200 µM where present
Summary of the method: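 Green signal from SNAP-549-labelled MS2 coat protein was normalised to red-channel RNA signal and to the median Fmax of control clusters. The protein was titrated from 0.7 or 1.5 nM, doubling to 3 µM, without and then with constant ligand, over designs transcribed by stalled E. coli RNA polymerase on Illumina sequencing-chip clusters, in 100 mM Tris-HCl pH 7.5, 80 mM KCl, 4 mM MgCl2, BSA, DTT, yeast tRNA and Tween-20. The apparent Kd is the median of filtered per-cluster binding-curve fits.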

[1] = designed as: ON switch for flavin mononucleotide, no ligand
[2] = ligand present: flavin mononucleotide, designed as: ON switch for flavin mononucleotide
[3] = designed as: OFF switch for flavin mononucleotide, no ligand
[4] = ligand present: flavin mononucleotide, designed as: OFF switch for flavin mononucleotide

Row | Sequence | apparent Kd [1] [nM] | apparent Kd [2] [nM] | apparent Kd [3] [nM] | apparent Kd [4] [nM]
1 | AAUUUAAUACAUGAGGAUCACCCAUGUAAAUUAAUUAAGAUCUAGGAUAUCAGCUCGUUUAGAGCUGAGAAGGAGAUCACAUGU | 16.6 | 14.1 | – | –
2 | AAUUUCAGAUGAGGAUAUUGACAUGAGGAUCACCCAUGUAUUUGGGAAUGUUUACUGAAUUCUUACAAGAAGGUAUACGAACUU | – | – | 237 | 164
3 | ACUUCACAUGAGGAUCACCCAUGUCAGGCCGGACUAGGAUAUUAUCAACCAGAGUAACCAUAAGAAGGAGUAGGAA | 64.4 | 78.4 | – | –
4 | UUUCUCGUUGUGAGGAUAUCGUUUUUGUUUUGGAUCGAGAAGGCACAUGAGGAUCACCCAUGUUUGUUGUGGUU | – | – | 119 | 87.7
5 | CGAUGAGGAGUGAGGAUAUCGUGUUCGAAAGAACGUGAGAAGGCACAUGAGGAUCACCCAUGUGAAACUUGUCG | – | – | 17.1 | 23.9
6 | CGCAAGUCAGGAUAUUCGACUGGUAAAUCAGUGGAUCAGUAGGAGAAGGGACAUGAGGAUCACCCAUGUUUGUA | – | – | 27.8 | 30
7 | AAUAACAGAGGAUAUACUAUUUUAUGUGUUUGUUAUUUUGAACAUGAGGAUCACCCAUGUAGAAGGCUGAUUAA | – | – | 44.4 | 43.9
8 | AUUGAUGUUGAGGAUAUGCUUUUAUUUAUUCUUGCAGAAGGCGAUACAUGAGGAUCACCCAUGUUCAUGGAAGU | – | – | 40.5 | 40.6
9 | UUGGACGUCGUAGGAUAUGUAGGAUAUUCCUACAUGAGGAUCACCCAUGUCGACAUGGAAGAAGGACAGAAGGACGAUGUCCAU | 238 | 4.22 | – | –
10 | UAAAAGCUAGGAUAUACAUGAGGAUCACCCAUGUCACGGGUGCCACACCGAAAGGUGCGUAGAAGGAGCCCAAA | – | – | 38.6 | 103
11 | CGACCCUAAACGAAAUUAUGCAGUCAGGAUAUACAUGAGGAUCACCCAUGUGCGUACCAACUCGUGUAGAAGGGACUUUUAGGG | – | – | 24.7 | 84.6
12 | CUUGAUCUUGUCAGGAUAUACCUGCCUAGUUGGAGGUAGAAGGGACAUGAGGAUCACCCAUGUAGCCAACCGAC | – | – | 16.9 | 19.2
13 | CCCGCCAUACAGAAGGGAAACAUGAGGAUCAGCCGCGACAUGAGGAUCACCCAUGUUUACCUAUUUCAGGAUAUGUACACUCCC | 470 | 225 | – | –
14 | UAUAAACAUGAGGAUCACCCAUGUAAUAAUAUGGGAGGAUAUCAGAAUUUAUUUAUUUAAUGAGAAGGCCUAAUAU | 627 | 43.2 | – | –
15 | UAAAAGACUAGCGAUCUAAAGAUCACAUGAGGAUCACCCAUGUAGGAUAUGAGCAGAAAAUCUGCUCAGAAGGACAUGCUAGUC | – | – | 5.88 | 9.18
16 | AGCUAGUCAGGAUAUACGUAAAUGUCGAAAGACGUAUUGGGACAUGAGGAUCACCCAUGUAGAAGGGACUAGCA | – | – | 27.2 | 108
17 | CAAGGGCAUGAGAAGGCAUAAUUUAUAAUACCACAUGUUUACAUGAGGAUCACCCAUGUUACCUAUGAGGAUAUCAUGCCUACA | – | – | 14.3 | 13.1
18 | GGAUAGGACAGAGGAUAUACAGAUAGGAUCUACUAUCAAACAGUCCUGACAUGAGGAUCACCCAUGUAGAAGGCUGUCCUAUCG | – | – | 21.9 | 107
19 | GUAACAUGAGGAUCACCCAUGUCGUGCUAGAUGAGUUCUGGUGAGGAUAUACAUGGUAAAUAACUGUAGAAGGUGCUGGGUACA | 159 | 167 | – | –

Row | Sequence | apparent Kd [1] [nM] | apparent Kd [2] [nM] | apparent Kd [3] [nM] | apparent Kd [4] [nM]
20 | UGCAUGUAAGGAUAUGCAUCCGCCGGCGAACCGGCGCCACAGCAGAAGGUACAUGAGGAUCACCCAUGUGUCCC | – | – | 18.8 | 51.6
21 | CCAUGCGGAUGAGGAUAUUCAUCCAUGAGGAUAGAAGAAGGCAUACAUGAGGAUCACCCAUGUAUACGCAUGAGGAUCCCUUAC | – | – | 27.3 | 22.3
22 | AGUCAUACAGGAUAUACAUGAGGAUCACCCAUGUAUAUCCUACAUGGGUGAUCCUCAUGUAGAAGGGUAUGACA | – | – | 13.5 | 11.6
23 | UGCUGUGUCAGAGGAUAUACAUCAAUAAUCCAUUGCAAAUAGCGAUGGACAUGAGGAUCACCCAUGUAGAAGGCUGUCACAGCA | – | – | 111 | 384
24 | CGUCAUUACUCAGGAUAUGCAUCAUACUUGAGGGCAGAAGGGAGUACAUGAGGAUCACCCAUGUACUAUGGGUGCCUAAGAGGU | – | – | 18.7 | 101
25 | UUGGACGUCGUAGGAUAUGUAGGAUAUUCCUACAUGAGGAUCACCCAUGUUGACAUGGAAGAAGGACAGUAGGACGAUGUCCAU | 251 | 8.02 | – | –
26 | GUUAUACAUGAGGAUCACCCAUGUCAAUGUAGUCGAGGAUAUGGGCAGCUAUGAGGCGUACUAGAAGGCGAUGAGU | 156 | 44.5 | – | –
27 | CGAGGGUGGGACCCACGCUUUCGACAUGAGGAUCACCCAUGUAAGGAUAUCGCGGCCUACCAUAGCGAGAAGGUACGUGCGGGU | – | – | 13 | 25.9
28 | GCGCGCGCAGGAUAUACAAUUGUGUGUGGAAACGCGCGCGUACAUGAGGAUCACCCAUGUAGAAGGGUGUGUGU | – | – | 445 | 198
29 | AAUAAUUAGUAAGGAUAUACUAGUGAUUAGCUUGUAGAAGGUACAGUCUUAUGUAUAAUAAAUUAACAUGAGGAUCACCCAUGU | 11.6 | 9.86 | – | –
30 | AGUUGGCGAGGAUAUACAUGAGGAUCACCCAUGUGAGAGAAAAAAGUGAGAAAGAAAAGUAGAAGGCGCUGACA | – | – | 45.3 | 217
31 | UGAACUCAUGUAGGAUAUGCAUGGCGAAGCUACGCAGAAGGACAUGAGGAUCACCCAUGUUCUAGCGUCUGAGUACAGAUGCAA | – | – | 148 | 118
32 | UAGUAUAAGGGCAUUACACAUGAGGAUCACCCAUGUACGUUAGAGGAUAUGCAUUCCAGUCGAACGUAGAAGGUUAGAGAAGGG | – | – | 211 | 176
33 | GUGCCUUGGGAGAAGGUUAUUAGCAAAGCUAUUAAAGGAUAUUCAUACCGGAAACGGACAUGAGGAUCACCCAUGUGGCACAAA | 1630 | 122 | – | –
34 | AUAUCUAUAUCAGGAUAUGGACAGGCCUGUCCGUAUUGAGACAGUAACAUGAGGAUCACCCAUGUCCAGAAGGGAUCGAUAUAU | – | – | 38.6 | 41.8
35 | GUUGGGUGUCAUGUCGCACAUGAGGAUCACCCAUGUAGGAGGUAGGAUAUCCACGAGUAACAAGAGGAGAAGGGCCGUUAGCGU | – | – | 27.9 | 33.6
36 | UUACUACAUGAGGAUCACCCAUGUCAGGAUAUUGUCUAUACUUUGGAAUAUGUGUCGAUAAGAAGGGACUGUAU | – | – | 19.9 | 26.2
37 | GCAUGCAUAGCGAUAUGAUCGAGAGAUCAUGUCGCUAAAUUUAGAAGGACAUGAGGAUCACCCAUGUAGGAUAUGGGAGCAUGC | 11.7 | 7.72 | – | –
38 | UGAUCUUUUGUUAGGAUAUGCUGGCUGAAAAGUCAGCAGAAGGGACAUGAGGAUCACCCAUGUUCUCUCUUUUU | – | – | 9.66 | 13.6

Row | Sequence | apparent Kd [1] [nM] | apparent Kd [2] [nM] | apparent Kd [3] [nM] | apparent Kd [4] [nM]
39 | CCUAAGGACACAGGAUAUAGCGUGGUUGCUGGGCUCCAACGGCGAGCGGCGCUAGAAGGGUGACCACAUGAGGAUCACCCAUGU | 532 | 162 | – | –
40 | GCCUUACCGGUCAGGAUAUACACUCGUCACUCCUUGUAGAAGGGACAUGAGGAUCACCCAUGUACAUUACAUUC | – | – | 38.6 | 38
41 | CCGAGUAGCGCAGGAUAUGACUUGGUUGUUUGGUCAGAAGGGUGAUUCUCGGUAAGAAACAGGACAUGAGGAUCACCCAUGUCA | 102 | 24.9 | – | –
42 | UAGAAGUCAGGAUAUGCAUGGCGGGACUUGCGUCGUGGCGUGCAGAAGGGACAUGAGGAUCACCCAUGUGGAGC | – | – | 116 | 169
43 | GUCAGCUCGUGAGGAUAUACAACACUGCUUCGGCAGUGUAUUAAGAUCACAUGAGGAUCACCCAUGUAGAAGGCACGAGCUGAC | – | – | 12.9 | 251
44 | AAAAAACAUGAGGAUCACCCAUGUCCUCGGACAUGAGGAUAUGUACAGACUUCGGUCUGUACAGAAGGCAUGUCUU | 302 | 308 | – | –
45 | UGUCGGAGCAGAGGAUAUUACAUGAGGAUCACCCAUGUAUAAACCAAUAGCUGGAAACAGCAAUGUAAGAAGGCUGCUCCGACA | – | – | 5.28 | 10.1
46 | AACAAGUGAGGAUAUGAUAAUACAACAAACAAACAUCUACAUCAGAAGGCACAUGAGGAUCACCCAUGUUAAUC | – | – | 22 | 27.2
47 | GUAGAGUAAGGAUAUAGUGAAUAGGAUAGAAUGGUUAGAAACUAGAAGGUACAUGAGGAUCACCCAUGUAAUGU | – | – | 23.6 | 21.2
48 | UAUCCACAUGAGGAUCACCCAUGUCAGGAUAUUAGAUCUAUAUAUACAUAUAAUUAUUUAAGAAGGGACACUAA | – | – | 11.5 | 11.8
49 | UGUUGAUAGCAGAAGGACAUGAGGAUCACCCAUGUAAGGUUACAAAUAUAUGUAGGAUAUGCUAUUGACUAAGAGUGAGCGUUC | – | – | 8.88 | 39.5
50 | UAUCUGUCGGUCAGGAUAUCGUUUGCCACUGUAGCCGAGAAGGGACAUGAGGAUCACCCAUGUGAUUCACGGCA | – | – | 23.1 | 27.1
51 | GUGCCGAACCUAGGAUAUCUUAUCGGGUUCCGCCGUGGCUUAGCGACAUGAGGAUCACCCAUGUAAGAGAAGGAGGUGGCGGAG | – | – | 128 | 135
52 | GGCGAACAGGCUAACAUGAGGAUCACCCAUGUGGACUCAUGGUAGGAUAUGCUGUACUUUGUACAGCAGAAGGGCCGGUGAGCC | 54.4 | 315 | – | –
53 | GGUCCACGAGGAUAUCGAUUAUAGUACAUGAGGAUCACCCAUGUUGUCCAGGUUUCGAUUCGAGAAGGCGUGGGUU | – | – | 54.4 | 39
54 | CAAAGUUGGUAAGGAUAUCCCACAUUAUUCUGGCCCGUGCAAGCUACAUGAGGAUCACCCAUGUGGGAGAAGGUGCGUUAAAGA | – | – | 22 | 33.7
55 | GCUGCAUAGGCAGGAUAUGCAAAAGCAGAUGCAAAGCAUCUGCAAAAUACAUGAGGAUCACCCAUGUAGAAGGGCCUGUGCAGU | – | – | 23.1 | 20.6
56 | AAAAAACAUGAGGAUCACCCAUGUGAGGAUAUGCGAAAAAAAAAAAAAAAAAAAAAAAGCAGAAGGUACAAAAA | – | – | 92.2 | 47.6
